The source of these data is article PMC9041536 (RSC Advances, 2021).

Where only a bound is given, the exact number is not on record here.

For data set [1], the system named is human intrahepatic cholangiocarcinoma (KKU-M213). In words: SRB cytotoxicity assay, KKU-M213. The settings on record: KKU-M213, 72 h, read-out: Cytotoxicity (IC50) KKU-M213. The data set is classed as cell-based. A general note: Sulforhodamine B stains cellular protein and so reports cell mass.
Data set [2] relates to human squamous cell carcinoma (FaDu). Nature of the data set: SRB cytotoxicity assay, FaDu. The class given is cell-based. The conditions noted are these: 72 h, read-out: Cytotoxicity (IC50) FaDu.
Data set [3] concerns human colorectal adenocarcinoma (HT-29). Nature of the data set: SRB cytotoxicity assay, HT-29. The settings on record: HT-29, 72 h, read-out: Cytotoxicity (IC50) HT-29. The data set is classed as cell-based.
Data set [4] has as its system human mammary gland adenocarcinoma (MDA-MB-231). Nature of the data set: SRB cytotoxicity assay, MDA-MB-231. The data set is classed as cell-based. The conditions noted are these: MDA-MB-231, 72 h, read-out: Cytotoxicity (IC50) MDA-MB-231.
For data set [5], the system named is human lung carcinoma (A-549). Nature of the data set: SRB cytotoxicity assay, A-549. The data set is classed as cell-based. The settings on record: A549, 72 h, read-out: Cytotoxicity (IC50) A-549.
The test system of data set [6] is human neuroblastoma (SH-SY5Y). In words: SRB cytotoxicity assay, SH-SY5Y. The settings on record: for IC50: Homo sapiens, SH-SY5Y, 72 h, read-out: Cytotoxicity (IC50) SH-SY5Y. The class given is cell-based.
The nature of data set [7]: SRB cytotoxicity assay, normal cell line CL. The class given is cell-based. The conditions noted are these: human, CL cells (normal liver hepatic cell line).
Data set [8] concerns six cancer cell lines, KKU-M213, FaDu, HT-29, MDA-MB-231, A-549, and SH-SY5Y. Nature of the data set: SRB cytotoxicity assay, all tested cancer cell lines. The conditions noted are these: for Cytotoxicity (in words): under tested concentrations (0.1–50 μM). The class given is cell-based, human. The procedure, abridged: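 Sulforhodamine B assay, slightly modified, with ellipticine as positive control. Compounds were in 10% DMSO and tested over 0.1–50 μM. Cells exposed for 72 h at 37 °C, 5% CO2, humidified. Fixed with 10% TCA, stained with 0.4% SRB, unbound dye washed off with 1% acetic acid, bound dye solubilised in 10 mM Tris base (pH 10.5). A510 read. IC50 is the concentration giving 50% growth inhibition.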

In another data set the test system is S. aureus (ATCC 25923). Nature of the data set: Agar well diffusion method, S. aureus. The data set is classed as cell-based. The settings on record: Staphylococcus aureus, ATCC25923, read-out: zone of inhibition S. aureus. In outline:
(§1)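 Bacteria swabbed onto Mueller–Hinton agar, then 6 mm wells cut with a sterile cork borer. Each well received 20 µL of test compound dissolved in DMSO at 5 mg mL−1. Plates held 30 min in a refrigerator for diffusion, then incubated at 37 °C for 16–20 h. Inhibition zone measured in mm. Negative control: 10% DMSO.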
For orientation: Agar diffusion results depend on both activity and mobility in agar.

For another data set, the system named is E. coli (ATCC 25922). Nature of the data set: Agar well diffusion method, E. coli. The data set is classed as cell-based. The conditions noted are these: Escherichia coli, ATCC25922, read-out: zone of inhibition E. coli. The procedure, abridged: as §1
Data set [9] relates to P. aeruginosa (ATCC 27853). Nature of the data set: Agar well diffusion method, P. aeruginosa. The data set is classed as cell-based. The conditions noted are these: Pseudomonas aeruginosa, ATCC27853, read-out: zone of inhibition P. aeruginosa. In outline: as §1

By IC50 is commonly meant the midpoint of a concentration-inhibition curve. As to `CCCC(=O)Oc1c(C)c(O)c(C(=O)/C=C/c2ccccc2)c(OC)c1C` [Compound 2a, 2′-Hydroxy-4′-butyryloxy-6′-methoxy-3′,5′-dimethylchalcone], the half-maximal inhibitory concentration (IC50) in data set [1] is 30.1 µM; in data set [2], 31.2 µM; in data set [3] it was 35.8 µM; in data set [4], 38.2 µM; in [5], over 50 µM; in data set [6], 27.6 µM. This compound showed an IC50 at 72 h in data set [7] of 32.8 µM.

In the case of `COc1c(C)c(OCc2ccccc2)c(C)c(O)c1C(=O)/C=C/c1ccccc1` [Compound 2h, 2′-Hydroxy-4′-benzyloxy-6′-methoxy-3′,5′-dimethylchalcone], the IC50 in data set [1] worked out at 23.2 µM; in data set [2], 14 µM; in data set [3], 27.5 µM; in [4], 26.9 µM; in data set [5], 9.99 µM; in data set [6], 16.4 µM. The compound further had a half-maximal inhibitory concentration (IC50) at 72 h in data set [7] of 22.6 µM.

As to `C=CCOc1c(C)c(O)c(C(=O)/C=C/c2ccccc2)c(OC)c1C` [Compound 2i, 2′-Hydroxy-4′-allyloxy-6′-methoxy-3′,5′-dimethylchalcone], the half-maximal inhibitory concentration (IC50) in data set [1] came to 31.3 µM; in data set [2], 29 µM; in [3] it was 34.6 µM; in [4], 39.1 µM; in data set [5], 36.7 µM; in data set [6] it was 28.2 µM. For the same compound, the half-maximal inhibitory concentration (IC50) at 72 h in data set [7] stood at 31.7 µM.

Take `CCCCCCCC(=O)Oc1c(C)c(O)c(C(=O)/C=C/c2ccccc2)c(OC)c1C` [Compound 2c, 2′-Hydroxy-4′-capryloyloxy-6′-methoxy-3′,5′-dimethylchalcone]: the concentration for half-maximal inhibition (IC50) in data set [1] was 24.4 µM; in [2] it was 20.6 µM; in [3] it was 26.6 µM; in [4], 25.9 µM; in data set [5], over 50 µM; in data set [6], 18 µM. Moreover, it took 25.2 µM to reach half-maximal inhibition in [7] (IC50 at 72 h).

Consider `CCCCCC(=O)Oc1c(C)c(O)c(C(=O)/C=C/c2ccccc2)c(OC)c1C` [Compound 2b, 2′-Hydroxy-4′-caproyloxy-6′-methoxy-3′,5′-dimethylchalcone], for which the IC50 in data set [1] was found to be 21.3 µM; in [2] it was 18.9 µM; in data set [3] it was 26.6 µM; in [4], 18.1 µM; in [5], 24.8 µM; in data set [6] it was 5.2 µM. For the same compound, in [6] (ratio of IC50 on normal cell (CL) divided by that on cancer cell), the “Selectivity Index (SI) SH-SY5Y” value is 4.53. The compound further came in with a half-maximal inhibitory concentration (IC50) at 72 h in data set [7] of 23.5 µM.

Consider `COc1c(C)c(OC(C)=O)c(C)c(OC(C)=O)c1C(=O)/C=C/c1ccccc1` [Compound 5f, 2′,4′-Diacetyloxy-6′-methoxy-3′,5′-dimethylchalcone], for which the IC50 in [1] is 28 µM; in data set [2], 33.6 µM; in [3] it was 36.5 µM; in [4] it was 29.8 µM; in [5], 15.4 µM; in data set [6], 18.8 µM. The concentration for half-maximal inhibition (IC50) at 72 h in data set [7] is 27.4 µM. For the same compound, the “Cytotoxicity (in words)” value in data set [8] is given as “poor cytotoxicity”.

Consider `Cc1c2ccncc2c(C)c2c1[nH]c1ccccc12` [Ellipticine, reference compound], for which the IC50 came out at 2.4 µM in data set [1]; 2.03 µM in data set [2]; 2.15 µM in [3]; 2.8 µM in data set [4]; 1.14 µM in data set [5]; 2.64 µM in [6]. Further, in [7], the IC50 at 72 h is 2.07 µM.

Regarding `COc1c(C)c(OC(C)=O)c(C)c(O)c1C(=O)/C=C/c1ccccc1` [Compound 2f, 2′-Hydroxy-4′-acetyloxy-6′-methoxy-3′,5′-dimethylchalcone], the 50% inhibitory concentration (IC50) in data set [1] was 43 µM; in [2], 36.5 µM; in [3], 38.6 µM; in data set [4] it was 40.3 µM; in [5] it was over 50 µM; in data set [6], 28.6 µM. In data set [7], this compound showed a concentration for half-maximal inhibition (IC50) at 72 h of 31 µM.

For `COc1c(C)c(OC(=O)c2ccc(C)cc2)c(C)c(O)c1C(=O)/C=C/c1ccccc1` [Compound 2l, 2′-Hydroxy-4′-(p-toluoyloxy)-6′-methoxy-3′,5′-dimethylchalcone], the concentration for half-maximal inhibition (IC50) in data set [1] came out at 28.9 µM; in data set [2], 22.1 µM; in data set [3], 26.8 µM; in data set [4], 25.1 µM; in [5], 22.4 µM; in data set [6], 15.6 µM. The same compound gave a half-maximal inhibitory concentration (IC50) at 72 h in data set [7] of 25.4 µM.

With `COc1c(C)c(OS(=O)(=O)c2ccc3ccccc3c2)c(C)c(O)c1C(=O)/C=C/c1ccccc1` [Compound 2n, 2′-Hydroxy-4′-(2-naphthalenesulfonyl)oxy-6′-methoxy-3′,5′-dimethylchalcone], the half-inhibitory concentration (IC50) is 27.8 µM in data set [1]; 21.1 µM in data set [2]; 24.7 µM in data set [3]; 39.8 µM in data set [4]; over 50 µM in data set [5]; 16.4 µM in data set [6]. Also, the concentration for half-maximal inhibition (IC50) at 72 h in data set [7] was 30.4 µM.

A word on the zone of inhibition: it is the extent of the growth-free halo in a diffusion test. In the case of `COc1c(C)c(O)c(C)c(O)c1C(=O)/C=C/c1ccccc1` [DMC, 2′,4′-Dihydroxy-6′-methoxy-3′,5′-dimethylchalcone], the 50% inhibitory concentration (IC50) is 29.4 µM in data set [1]; 37.6 µM in data set [2]; 38.6 µM in [3]; 37.6 µM in [4]; 19.9 µM in data set [5]; 13.1 µM in data set [6]. Further, the IC50 at 72 h in data set [7] came to 15.6 µM. The zone of inhibition at 5 µg/mL with S. aureus (ATCC 25923) came out at 9 mm; with E. coli (ATCC 25922), 8 mm; in data set [9], 8 mm.

`CCCCCCCCCC(=O)Oc1c(C)c(O)c(C(=O)/C=C/c2ccccc2)c(OC)c1C` [Compound 2d, 2′-Hydroxy-4′-caprinoyloxy-6′-methoxy-3′,5′-dimethylchalcone]: the IC50 in data set [1] was over 50 µM; in data set [2], 34.7 µM; in [3], over 50 µM; in data set [4] it was 36.7 µM; in data set [5], over 50 µM; in data set [6], 24.8 µM. In [7], this compound yielded a half-inhibitory concentration (IC50) at 72 h of 41.9 µM.

As for `COc1c(C)c(OC(=O)c2ccccc2)c(C)c(O)c1C(=O)/C=C/c1ccccc1` [Compound 2k, 2′-Hydroxy-4′-benzoyloxy-6′-methoxy-3′,5′-dimethylchalcone], the half-maximal inhibitory concentration (IC50) was over 50 µM in data set [1]; 37.9 µM in [2]; 32.5 µM in data set [3]; over 50 µM in data set [4]; 41.3 µM in data set [5]; 20.2 µM in data set [6]. In data set [7], this compound came in with a half-maximal inhibitory concentration (IC50) at 72 h of over 50 µM.

For `COc1c(C)c(OC)c(C(=O)/C=C/c2ccccc2)c(OC)c1C` [Compound 5g, 2′,4′,6′-Trimethoxy-3′,5′-dimethylchalcone], the IC50 stood at 23.5 µM in data set [1]; 19.3 µM in data set [2]; 21.9 µM in data set [3]; 29.8 µM in [4]; 22.7 µM in data set [5]; 12.6 µM in data set [6]. Moreover, in [8] (Homo sapiens, read-out: IC50 on all tested cancer cell lines), the 50% inhibitory concentration (IC50) lay within 12.6 to 29.8 µM. The compound also came in with an IC50 at 72 h in data set [7] of 18.7 µM. In addition, the “Cytotoxicity (in words)” value in [8] is on record as “moderate cytotoxicity”.
